Rows were chosen to be rich in hits. Some 4.6% of all compounds tested hit in one or more screens of this group.
OX1R antag-1 – antagonists of human orexin 1 receptor; O43613; CHO/OX1R cells, Fluo-8 calcium fluorescence, orexin A; inhibition, % at 5 µM; hit rate 0.43% among 330,000;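 active means inhibition above its plate's threshold, mean inhibition of all tested compounds on the plate plus 3 SD, cut at about 37% in these data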
TAAR1 ag – human TAAR1 agonism | Q96RJ0 | AID 624467 | hit rate 0.99% among 360,000 | CHO RD-HGA16 TAAR1, Fluo-8 calcium fluorescence; vehicle wells 0%, saturating PEA agonist 100% | activation, % at 3 µM;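 active means activation above the mean activation of all test compounds in the run plus 3 SD, cut at about 38% in these data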
Target sequence (Q96RJ0 whole entry, looked up): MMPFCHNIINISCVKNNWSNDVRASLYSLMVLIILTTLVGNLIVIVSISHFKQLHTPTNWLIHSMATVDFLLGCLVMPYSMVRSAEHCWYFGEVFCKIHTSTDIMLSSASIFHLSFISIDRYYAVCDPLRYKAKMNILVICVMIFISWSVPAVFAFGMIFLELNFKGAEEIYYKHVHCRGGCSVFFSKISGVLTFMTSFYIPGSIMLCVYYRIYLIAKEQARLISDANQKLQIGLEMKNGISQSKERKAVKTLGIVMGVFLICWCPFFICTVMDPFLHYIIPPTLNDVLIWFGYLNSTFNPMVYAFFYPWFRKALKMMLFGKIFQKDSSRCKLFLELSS
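System: CHO-derived RD-HGA16 cells with stable Gα16 and human TAAR1 / Times: 17-24 h plating, Fluo-8 75 min 37 °C, 30 min RT / Technique: calcium-sensitive Fluo-8 signal, excitation 470-495, emission 515-575 nm / Measure: % activation relative to PEA EC100 response / Benchmarks: DMSO and PEA EC100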
TAAR1 antagonist – human TAAR1 antagonism. Q96RJ0. CHO RD-HGA16 TAAR1, Fluo-8 calcium fluorescence, antagonist. inhibition, % at 3 µM. hit rate 1.5% among 360,000. AID 624466;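 active means inhibition above a per-plate cutoff, the mean inhibition of test compounds on that plate plus 3 SD, cut at about 49% in these data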
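System: RD-HGA16 CHO cells with stable hTAAR1 and Gα16 | Probe or stimulus: EC80 β-phenethylamine stimulus | Dosing: 3 µM, single point | Times: Dye loading 75 min at 37 °C, then 30 min room temperature | Measured by: Fluo-8 calcium-sensitive fluorescence | Read-out basis: % inhibition of agonist calcium response | Replicates: n of 1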
CHO parental Ca – signal in parental CHO cells, OX1R antagonist counter-screen. parental CHO-K1, ATP-induced calcium, Fluo-8 fluorescence. inhibition, % at 5.6 µM. hit rate 0.63% among 330,000;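 active means inhibition above that plate's mean sample inhibition plus 3 SD, cut at about 26% in these data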
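Test system: parental CHO cells; detection: calcium-sensitive Fluo-8 fluorescence; evaluation: percent inhibition of calcium signal; also added: ATP as calcium-mobilizing challenge; repeats: one well per compound; control set: ATP-challenged DMSO wells low, unchallenged DMSO wells high; compound: single nominal dose of 5.6 µM per compound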
OX1R antag-2 – antagonists of human orexin 1 receptor (OX1R) | O43613 | OX1R-expressing cells, FRET antagonist read-out | inhibition, % at 6.6 µM | hit rate 1.8% among 330,000; in the data active means inhibition mostly above about 38%, no sharp cut-off; inactive means mostly below about 40%
GPR7 antagonist – antagonists of human GPR7 (neuropeptides B/W receptor 1); hit rate 1.1% among 290,000; GPR7-expressing cells, fluorescence antagonist assay; P48145; inhibition, % at 4.4 µM; in the data active means inhibition above about 16%, passing the limit was not always enough;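 further: cells stimulated with the agonist NPW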
Target sequence (P48145 whole entry, looked up): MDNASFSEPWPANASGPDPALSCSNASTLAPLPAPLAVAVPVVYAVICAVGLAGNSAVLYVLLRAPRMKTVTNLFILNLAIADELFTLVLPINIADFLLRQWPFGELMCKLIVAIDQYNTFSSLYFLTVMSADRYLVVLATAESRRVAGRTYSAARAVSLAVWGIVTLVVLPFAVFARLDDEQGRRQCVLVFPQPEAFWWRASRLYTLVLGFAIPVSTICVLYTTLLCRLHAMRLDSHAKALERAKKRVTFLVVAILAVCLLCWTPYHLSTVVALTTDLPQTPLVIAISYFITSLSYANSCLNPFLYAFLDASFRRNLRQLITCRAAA
GPR7 antag cf – human GPR7 antagonism, confirmation assay. hit rate 52% among 2,400. inhibition, % at 4.4 µM. AID 1952. GPR7-expressing cells, calcium fluorescence antagonist mode. shares compounds with GPR7 antagonist; in the data active means inhibition above about 24%;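 further: stimulated with the GPR7 agonist NPW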
MCHR1 antagonist – counter-screen for GPR7 antagonists: antagonists of human MCHR1; shares compounds with GPR7 antagonist; MCHR1-expressing cells, fluorescence antagonist assay; inhibition, % at 4.4 µM; hit rate 62% among 2,400; in the data active means inhibition above about 22%
Hits are given with their value; i = inactive; nt = no result given.

SMILES | OX1R antag-1 | TAAR1 ag | TAAR1 antagonist | CHO parental Ca | OX1R antag-2 | GPR7 antagonist | GPR7 antag cf | MCHR1 antagonist
CCC(CO)Oc1cc(NCc2ccc(O)cc2)c2ncn(C(C)C)c2c1 (stereo not drawn) | i | i | i | i | i | nt | nt | nt
O=C(Nc1ccnn1C1CCN(Cc2ccc(CO)o2)CC1)c1ccccc1 | i | i | i | i | i | 29 | i | i
CC(=O)NC(c1cccc(F)c1)c1nc(-c2cccc(C(F)(F)F)c2)cs1 (stereo not drawn) | nt | i | i | nt | nt | nt | nt | nt
O=C(Nc1ccc(F)cc1F)NC1CCN(S(=O)(=O)c2ccc(F)cc2)CC1 | i | i | i | i | i | 37.0 | i | i
Cc1cc(C(=O)CCC(=O)N(C)CC(=O)Nc2ccc(OC(F)(F)F)cc2)c(C)s1 | nt | i | i | nt | nt | nt | nt | nt
CCNC(=O)C1(C)CCCN(C(=O)c2ccc(OC)c(F)c2)C1 (stereo not drawn) | nt | i | i | nt | nt | nt | nt | nt
COC(=O)Nc1nnc(/C=C/c2ccc(OC)cc2)s1 | i | i | i | i | i | 24.3 | i | i
N=C(N)SCc1cn(-c2ccccc2)nc1-c1ccc(Br)cc1 | nt | 78.9 | i | nt | nt | 25.8 | 63.1 | 89.2
CCC1Oc2ccc(C)cc2N(CC(=O)NC2CCCCC2)C1=O (stereo not drawn) | i | i | i | i | i | 32 | i | i
C(=C\c1ccccc1)/CSc1nnc(-c2cnccn2)n1Cc1ccco1 | i | i | i | i | i | 21 | 24 | 39
CCc1cccc(CC)c1NC(=O)C1CSC2(C)CCC(=O)N12 (stereo not drawn) | i | i | i | i | i | nt | nt | nt
O=C1C(=O)N(CCO)C(c2ccc(Br)cc2)/C1=C(\O)c1ccccc1 (stereo not drawn) | i | i | i | i | i | i | nt | nt
CCOC(=O)c1sc(/N=C/c2ccc(O)cc2O)cc1C | i | i | i | i | i | i | nt | nt
COc1ccccc1Nc1nc(NCCO)nc(N)c1[N+](=O)[O-] | i | i | i | i | i | i | nt | nt
Cc1ccc(C)c(N2CCN(C(=O)C3CCN(S(=O)(=O)c4c(C)noc4C)CC3)CC2)c1 | i | i | i | i | i | 32 | i | 47
O=C(O)c1ccc(CN2C(=O)c3ccc(Oc4ccc([N+](=O)[O-])cc4)cc3C2=O)cc1 | i | i | i | i | i | 39.2 | i | i
COc1ccc(OC)c(S(=O)(=O)N2CCC(C(=O)NC3CCCCCC3)CC2)c1 | i | i | i | i | i | 25.7 | i | i
O=C(Nc1cc(Cl)ccc1-n1cncn1)C1CC1 | i | i | i | i | i | nt | nt | nt
Clc1cccc(CNCC2CCCO2)c1Cl (stereo not drawn) | i | i | i | i | i | i | nt | nt
Cc1ccc(CS(=O)(=O)c2ncc(Cl)c(C(=O)Nc3ccc(OC(F)F)cc3)n2)cc1 | 51 | i | i | 59 | i | 43 | 84 | 96
Cc1nn(-c2ccccc2)c(C)c1NC(=O)COC(=O)[C@@H](NC(=O)c1ccccc1)C(C)C | i | i | i | i | i | nt | nt | nt
O=C(CNC(=O)c1ccco1)NCC(=O)OCc1c(F)cccc1Cl | i | i | i | i | i | i | nt | nt
CC(C)(C)C(=O)/C(C#N)=C/c1cccs1 | i | i | i | i | i | i | nt | nt
COC(=O)[C@H](CC(C)C)NS(=O)(=O)c1ccccc1 | i | i | i | i | i | i | nt | nt
COc1ccc(CSc2nnnn2-c2ccc(C(N)=O)cc2)cc1[N+](=O)[O-] | i | i | i | i | i | 36 | i | 39
SMILES | OX1R antag-1 | TAAR1 ag | TAAR1 antagonist | CHO parental Ca | OX1R antag-2 | GPR7 antagonist | GPR7 antag cf | MCHR1 antagonist
O=C(CSc1nncn1-c1ccccc1F)NC1CCCCC1 | i | i | i | i | i | nt | nt | nt
Cc1ccc(Cl)cc1NC(=S)N(CCCN1CCN(C)CC1)Cc1ccco1 | i | i | i | i | i | i | nt | nt
COP(=O)(OC)C(Nc1ccc([N+](=O)[O-])cc1)c1ccccc1 (stereo not drawn) | i | i | i | i | i | i | nt | nt
CCOc1ccc(NC(=O)c2ccc3c(=O)n(-c4ccc(OC)cc4OC)c(=S)[nH]c3c2)cc1 | i | i | i | i | i | 24.5 | 43.9 | 64.6
NS(=O)(=O)c1ccc(CCNC(=O)c2ccc3nc4ccc(Cl)cc4c(=O)n3c2)cc1 | i | i | i | i | i | i | nt | nt
COc1ccc(/C=C2\CCc3ccccc3C2=O)cc1O | i | i | i | i | i | 25.3 | 29.6 | 33.7
Cc1ccc(S(=O)(=O)N2CCC(C(N)=O)CC2)cc1[N+](=O)[O-] | i | i | i | i | i | i | nt | nt
Cc1noc(C)c1CSc1nc2ccccc2n1CCc1ccccc1 | i | i | i | i | i | 26.0 | i | i
CC1(CCc2ccc3c(c2)OCO3)NCCc2c1[nH]c1ccccc21 (stereo not drawn) | i | 49 | i | i | i | 60 | 39 | 45
CC1CCc2cc(F)ccc2N1C(=O)c1cccnc1 (stereo not drawn) | i | i | i | i | i | 25.8 | i | i
COc1ccccc1C1(O)CCN(CC(=O)Nc2c(C)nn(C)c2C)CC1 | i | i | i | i | i | 27.3 | i | i
CCOc1ccc(-n2c(-c3ccccc3)c[n+]3c2CCCCC3)cc1 | i | i | i | i | i | 29 | 47 | 45
CCOC(=O)C1CCN(S(=O)(=O)c2c(Cl)ccc3nonc23)CC1 | i | i | i | i | 89 | 44 | 56 | 46
Clc1ccc2[nH]c3c(NCC4CCCO4)ncnc3c2c1 (stereo not drawn) | i | i | 53.9 | 38.2 | 124.0 | 37.8 | i | 62.1
CCn1c(Cc2ccccc2)nnc1SCc1ccc([N+](=O)[O-])cc1 | i | i | i | i | i | 32 | i | i
CC(=O)c1cc(-c2ccccc2)n(CC(=O)Nc2ccc(C)c(C)c2)c1C | i | i | i | i | i | i | nt | nt
CCC(C(=O)Nc1cccc(C(F)(F)F)c1)c1ccccc1 (stereo not drawn) | i | i | i | i | i | 28.3 | i | 47.4
CC(=O)Nc1ccc2cc3ccc(NC(C)=O)cc3nc2c1 | i | i | i | i | i | 14.8 | i | i
COc1cccc(NC(=O)Nc2nc(-c3ccc(OC)c(OC)c3)cs2)c1 | 73 | i | 82 | 71 | 71 | 74 | 92 | 93

Bioassay records as filed in PubChem BioAssay.
